From ChEMBL document CHEMBL1158579, “Antimicrobial triterpenoid glycosides from Cephalaria scoparia” (2010)
Values after ≈ are worked out from the molar mass of the structure shown.

Columns and labels:
[1] = tested on: Staphylococcus epidermidis; assay: Antimicrobial activity against Staphylococcus epidermidis ATCC 12228 after 24 hrs by microdilution assay; format: functional
Summary of the method: (§1)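 Broth microdilution MIC in Mueller-Hinton broth. Inocula came from 24 h broth cultures grown at 37 °C, were adjusted to 0.5 McFarland and diluted 1:100 in broth. Compounds were tested at final concentrations of 256 to 0.5 µg/mL, with gentamycin at 128 to 0.25 µg/mL. Sealed plates were incubated 24 h at 37 °C. MIC was the lowest concentration with no visible growth. Clear wells were subcultured onto Mueller-Hinton agar. Triplicate.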

Staphylococcus aureus = assay: Antimicrobial activity against Staphylococcus aureus ATCC 6538-P after 24 hrs by microdilution assay; format: functional; summary of the method: as §1
Klebsiella pneumoniae = assay: Antimicrobial activity against Klebsiella pneumoniae CCM 2318 after 24 hrs by microdilution assay; format: functional; summary of the method: as §1
Salmonella enterica = assay: Antimicrobial activity against Salmonella Typhimurium CCM 5445 after 24 hrs by microdilution assay; format: functional, Salmonella enterica subsp. enterica serovar Typhimurium; summary of the method: as §1
Escherichia coli = assay: Antimicrobial activity against Escherichia coli ATCC 23999 after 24 hrs by microdilution assay; format: functional; summary of the method: as §1
Pseudomonas aeruginosa = assay: Antimicrobial activity against Pseudomonas aeruginosa ATCC 27853 after 24 hrs by microdilution assay; format: functional; summary of the method: as §1
Bacillus cereus = assay: Antimicrobial activity against Bacillus cereus ATCC 7064 after 24 hrs by microdilution assay; format: functional; summary of the method: as §1
Enterococcus faecalis = assay: Antimicrobial activity against Enterococcus faecalis ATCC 29212 after 24 hrs by microdilution assay; format: functional; summary of the method: as §1

Compound	MIC ([1]; ATCC 12228, 24 h)	MIC (Staphylococcus aureus)	MIC (Klebsiella pneumoniae; CCM 2318, 24 h)	MIC (Salmonella enterica; CCM 5445, 24 h)	MIC (Escherichia coli; ATCC 23999, 24 h)	MIC (Pseudomonas aeruginosa; ATCC 27853, 24 h)	MIC (Bacillus cereus; ATCC 7064, 24 h)	MIC (Enterococcus faecalis; ATCC 29212, 24 h)	MIC [1]	MIC (Klebsiella pneumoniae)	MIC (Salmonella enterica; Salmonella enterica subsp. enterica serovar Typhimurium)	MIC (Escherichia coli)	MIC (Pseudomonas aeruginosa)	MIC (Bacillus cereus)	MIC (Enterococcus faecalis)
C[C@@H]1O[C@@H](O[C@H]2[C@H](O[C@H]3CC[C@]4(C)[C@H]5CC=C6[C@H]7CC(C)(C)CC[C@]7(C(=O)O[C@@H]7O[C@H](CO[C@@H]8O[C@H](CO)[C@@H](O)[C@H](O)[C@H]8O)[C@@H](O)[C@H](O)[C@H]7O)CC[C@@]6(C)[C@]5(C)CC[C@H]4C3(C)C)OC[C@H](O)[C@@H]2O[C@@H]2OC[C@@H](O[C@@H]3O[C@H](CO)[C@@H](O)[C@H](O)[C@H]3O)[C@H](O)[C@H]2O)[C@H](O)[C@H](O[C@@H]2OC[C@@H](O)[C@H](O)[C@H]2O)[C@H]1O [SCOPOSIDE C]	64 µg/mL (≈ 43.1 µM)	64 µg/mL (≈ 43.1 µM)	64 µg/mL (≈ 43.1 µM)	64 µg/mL (≈ 43.1 µM)	128 µg/mL (≈ 86.2 µM)	128 µg/mL (≈ 86.2 µM)	32 µg/mL (≈ 21.5 µM)	32 µg/mL (≈ 21.5 µM)							
C[C@@H]1O[C@@H](O[C@H]2[C@H](O)[C@@H](O)[C@H](O[C@H]3CC[C@]4(C)[C@H]5CC=C6[C@H]7CC(C)(C)CC[C@]7(C(=O)O[C@@H]7O[C@H](CO[C@@H]8O[C@H](CO)[C@@H](O)[C@H](O)[C@H]8O)[C@@H](O)[C@H](O)[C@H]7O)CC[C@@]6(C)[C@]5(C)CC[C@H]4C3(C)C)O[C@@H]2CO)[C@H](O)[C@H](O[C@@H]2OC[C@@H](O[C@@H]3OC[C@@H](O)[C@H](O)[C@H]3O)[C@H](O)[C@H]2O)[C@H]1O [SCOPOSIDE B]	128 µg/mL (≈ 94.6 µM)	256 µg/mL (≈ 189 µM)	64 µg/mL (≈ 47.3 µM)	64 µg/mL (≈ 47.3 µM)	128 µg/mL (≈ 94.6 µM)	64 µg/mL (≈ 47.3 µM)	16 µg/mL (≈ 11.8 µM)	64 µg/mL (≈ 47.3 µM)							
GENTAMICIN		1 µg/mL							1 µg/mL	4 µg/mL	1 µg/mL	1 µg/mL	2 µg/mL	4 µg/mL	16 µg/mL
C[C@@H]1O[C@@H](O[C@H]2[C@H](OC(=O)[C@]34CCC(C)(C)C[C@@H]3C3=CC[C@@H]5[C@@]6(C)CC[C@H](O[C@@H]7OC[C@H](O)[C@H](O)[C@H]7O)C(C)(C)[C@@H]6CC[C@@]5(C)[C@]3(C)CC4)O[C@H](CO[C@@H]3O[C@H](CO)[C@@H](O)[C@H](O)[C@H]3O)[C@@H](O)[C@@H]2O)[C@H](O)[C@H](O)[C@H]1O [SCOPOSIDE A]	64 µg/mL (≈ 60.4 µM)	128 µg/mL (≈ 121 µM)	64 µg/mL (≈ 60.4 µM)	128 µg/mL (≈ 121 µM)	8 µg/mL (≈ 7.55 µM)	64 µg/mL (≈ 60.4 µM)	16 µg/mL (≈ 15.1 µM)	32 µg/mL (≈ 30.2 µM)							
